Assay results taken from ChEMBL document CHEMBL1926547, “Structure based drug design, synthesis and evaluation of 4-(benzyloxy)-1-phenylbut-2-yn-1-ol derivatives as 5-lipoxygenase inhibitors” (Eur J Med Chem, 2012).
Active and inactive are the calls of the source. No cut-off for these calls is given here.

Legend:
Mus musculus [1] = assay: Antiinflammatory activity against LPS-induced inflammation in BALB/c mouse acute lung injury model assessed as reduction in total cell count bronchoalveolar lavage fluid at 50 mg/kg, ip administered 1 hr prior to LPS challenge measured after 12 hrs by Wright-Giemsa staining based hemocytometry; assay type: functional, organism-based; design: dose 50 mg/kg
How it was run: (§1)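 Male BALB/c mice (20–25 g, 6/group), intratracheal LPS 1 mg/kg in PBS under ketamine/xylazine, compound 50 mg/kg ip 1 h prior. At 12 h, lavage three times with 0.5 mL PBS via tracheal cannula; pellet resuspended; total cells by hemocytometer; differentials from ≥200 cells on Wright–Giemsa smear. Mean ± SEM, unpaired t-test.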

Mus musculus [2] = assay: Antiinflammatory activity against LPS-induced inflammation in BALB/c mouse acute lung injury model assessed as reduction in neutrophil count in bronchoalveolar lavage fluid at 50 mg/kg, ip administered 1 hr prior to LPS challenge measured after 12 hrs by Wright-Giemsa staining based hemocytometry; assay type: functional, organism-based; design: dose 50 mg/kg; how it was run: as §1
Mus musculus [3] = assay: Antiinflammatory activity against LPS-induced inflammation in BALB/c mouse acute lung injury model assessed as reduction in macrophage count in bronchoalveolar lavage fluid at 50 mg/kg, ip administered 1 hr prior to LPS challenge measured after 12 hrs by Wright-Giemsa staining based hemocytometry; assay type: functional, organism-based; design: dose 50 mg/kg; how it was run: as §1
Mus musculus [4] = assay: Antiinflammatory activity against LPS-induced inflammation in BALB/c mouse acute lung injury model assessed as reduction in protein level in bronchoalveolar lavage fluid at 50 mg/kg, ip administered 1 hr prior to LPS challenge measured after 12 hrs by Bradford assay; assay type: functional, organism-based; design: dose 50 mg/kg
How it was run: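 Mouse LPS lung-injury model as described (BALB/c males, intratracheal LPS 1 mg/kg, compound 50 mg/kg ip 1 h beforehand). BAL fluid collected 12 h post-challenge, centrifuged 3000 rpm 10 min at 4 °C; supernatant stored −70 °C; protein by Bradford, expressed as mg/mL BALF. Six mice per group.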

Mus musculus [5] = assay: Antiinflammatory activity against LPS-induced inflammation in BALB/c mouse acute lung injury model assessed as reduction in inflammatory cells infiltration at 50 mg/kg, ip administered 1 hr prior to LPS challenge measured after 12 hrs by hematoxylin and eosin staining based light microscopy; assay type: functional, organism-based; design: dose 50 mg/kg
How it was run: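 Male BALB/c mice (20–25 g, 6/group, fasted 8 h) anesthetized with ketamine/xylazine; LPS 25 μg (1 mg/kg) intratracheal in 50 μL PBS; test agent 50 mg/kg ip 1 h before; PBS vehicle controls. At 12 h right lungs inflated, fixed in 10% buffered formaldehyde, paraffin-embedded, H&E stained; infiltration and wall thickening judged by light microscopy.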

Mus musculus [6] = assay: Antiinflammatory activity against LPS-induced inflammation in BALB/c mouse acute lung injury model assessed as reduction in wet/dry ratio of lung at 50 mg/kg, ip administered 1 hr prior to LPS challenge measured after 12 hrs; assay type: functional, organism-based; design: dose 50 mg/kg
How it was run: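 In BALB/c males given intratracheal LPS (1 mg/kg) after ip dosing at 50 mg/kg 1 h earlier, left lungs excised at 12 h, rinsed thrice in PBS, blotted, weighed, oven-dried at 72 °C for 36–48 h and reweighed; wet/dry ratio indicates edema. Six mice per group.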

Mus musculus [7] = assay: Antiinflammatory activity against LPS-induced inflammation in BALB/c mouse acute lung injury model assessed as reduction in alveolar wall thickening at 50 mg/kg, ip administered 1 hr prior to LPS challenge measured after 12 hrs by hematoxylin and eosin staining based light microscopy
[8] = molecular target: T1, Polyunsaturated fatty acid 5-lipoxygenase (Homo sapiens, UniProt P09917); assay: Inhibition of 5-LOX assessed as decrease in oxygen concentration using arachidonic acid as substrate by polarigraphic method with Clark's oxygen electrode
T1 sequence (P09917 whole entry): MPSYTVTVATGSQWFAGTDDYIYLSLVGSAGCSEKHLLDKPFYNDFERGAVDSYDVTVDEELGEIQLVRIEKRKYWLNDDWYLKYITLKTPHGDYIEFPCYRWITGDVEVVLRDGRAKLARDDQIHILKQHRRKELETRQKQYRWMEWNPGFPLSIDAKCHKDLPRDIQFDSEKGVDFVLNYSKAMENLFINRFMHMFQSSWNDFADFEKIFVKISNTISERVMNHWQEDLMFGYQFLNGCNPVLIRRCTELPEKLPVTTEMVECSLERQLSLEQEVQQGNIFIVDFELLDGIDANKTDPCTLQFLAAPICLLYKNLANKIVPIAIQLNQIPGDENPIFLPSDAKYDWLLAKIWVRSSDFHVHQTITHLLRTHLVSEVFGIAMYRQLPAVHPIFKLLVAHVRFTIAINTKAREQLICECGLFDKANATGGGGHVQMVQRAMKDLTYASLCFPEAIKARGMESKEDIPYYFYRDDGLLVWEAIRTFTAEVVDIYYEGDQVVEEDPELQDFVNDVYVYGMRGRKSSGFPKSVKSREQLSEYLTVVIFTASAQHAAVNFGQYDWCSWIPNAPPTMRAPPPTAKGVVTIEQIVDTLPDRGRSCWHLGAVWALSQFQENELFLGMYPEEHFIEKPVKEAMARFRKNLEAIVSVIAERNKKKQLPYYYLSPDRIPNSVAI
How it was run: (§2)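 Purified 5-LOX, activity measured polarographically by Clark oxygen electrode as rate of O2 decrease. Enzyme in 100 mM phosphate pH 6.3, 3 mL final, with compound (DMSO stocks, various concentrations); reaction started with arachidonic acid 133 μM, 25 °C; maximal slope used. IC50 from concentration–inhibition curve; each assay repeated thrice.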

COLO 205 = assay: Growth inhibition of human COLO205 cells after 48 hrs by MTT assay; assay type: functional; conditions: COLO 205, 48 h
How it was run: (§3)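 Cells kept in RPMI-1640 + 10% heat-inactivated FBS, penicillin/streptomycin, 2 mM glutamine, 37 °C 5% CO2; seeded 5×10^3/well the day before, washed with PBS, fresh medium. Compounds 0.1–100 μM, 48 h; MTT 4 h at 37 °C, formazan dissolved in DMSO, OD 570 nm. GI50 from dose-survival curves; three experiments in triplicate.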

HepG2 = assay: Growth inhibition of human HepG2 cells after 48 hrs by MTT assay; assay type: functional; conditions: HepG2, 48 h; how it was run: as §3
MDA-MB-231 = assay: Growth inhibition of human MDA-MB-231 cells after 48 hrs by MTT assay; assay type: functional; conditions: MDA-MB-231, 48 h; how it was run: as §3
[9] = molecular target: T2, Polyunsaturated fatty acid 5-lipoxygenase (Homo sapiens) (UniProt P09917); assay: Irreversible inhibition of 5-LOX assessed as decrease in oxygen concentration using arachidonic acid as substrate at 10-fold increased enzyme concentration pre-incubated for 5 mins before substrate addition by polarigraphic method with Clark's oxygen electrode
T2 sequence (whole entry): T1 sequence (P09917 whole entry)
How it was run: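 Oxygen-electrode 5-LOX assay run with 10-fold excess enzyme: enzyme and compound incubated 5 min, then reaction initiated with arachidonic acid 133 μM; AA-861 control.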

[10] = molecular target: T2, Polyunsaturated fatty acid 5-lipoxygenase (Homo sapiens); assay: Irreversible inhibition of 5-LOX assessed as decrease in oxygen concentration using arachidonic acid as substrate measured after dilution by polarigraphic method with Clark's oxygen electrode
[11] = molecular target: T2, Polyunsaturated fatty acid 5-lipoxygenase (Homo sapiens); assay: Inhibition of 5-LOX assessed as decrease in oxygen concentration using arachidonic acid as substrate by polarigraphic method with Clark's oxygen electrode in presence of 0.1 mg/mL BSA
How it was run: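 Oxygen-electrode 5-LOX assay (phosphate pH 6.3, 25 °C) with enzyme pre-incubated with BSA 0.1 mg/mL plus compound before starting with arachidonic acid 133 μM; reduced inhibition taken as sign of non-specific binding. AA-861 control.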

HaCaT = assay: Cytotoxicity against human HaCaT cells at up to 100 uM after 48 hrs by MTT assay; assay type: cell-based; how it was run: as §3
[12] = molecular target: T1, Polyunsaturated fatty acid 5-lipoxygenase; assay: Inhibition of 5-LOX; how it was run: as §2

SMILES | IC50 [8] | GI50 (COLO 205) | GI50 (HepG2) | GI50 (MDA-MB-231) | also measured
Cc1ccc(-c2cc(C(F)(F)F)nn2-c2ccc(S(N)(=O)=O)cc2)cc1 | – | – | – | – | inhibition (Mus musculus [1]): Active; inhibition (Mus musculus [2]): Active; inhibition (Mus musculus [3]): Active; inhibition (Mus musculus [4]): Active; inhibition (Mus musculus [5]): Active; Activity (Mus musculus [6]): Active; inhibition (Mus musculus [7]): Active
CSc1ccc(COCC#CC(O)c2cccc([N+](=O)[O-])c2)cc1 (stereo not given) | 62 µM | 71 µM | 54 µM | 62 µM | –
CSc1ccc(COCC#CC(O)c2ccc(C#N)cc2)cc1 (stereo not given) | 41 µM | 71 µM | 54 µM | 62 µM | –
CC1=C(C)C(=O)C(CCCCC#CCCCC#CCO)=C(C)C1=O [DOCEBENONE] | 1.7 µM | – | – | – | –
CCCCCC(O)C#CCOCc1ccc(SC)cc1 (stereo not given) | > 100 µM | – | – | – | –
COc1cc(C(O)C#CCOCc2ccc(SC)cc2)cc(OC)c1OC (stereo not given) | 80 µM | 100 µM | 100 µM | 100 µM | –
CSc1ccc(COCC#CC(O)c2ccc(C(C)C)cc2)cc1 (stereo not given) | 8 µM | 12 µM | 22 µM | 15 µM | inhibition [9]: Active; inhibition [10]: Active; fold change (FC) [11]: 1; Activity (HaCaT): Non-toxic; inhibition (Mus musculus [1]): Active; inhibition (Mus musculus [2]): Active; inhibition (Mus musculus [3]): Active; inhibition (Mus musculus [4]): Active; inhibition (Mus musculus [5]): Active; Activity (Mus musculus [6]): Active; inhibition (Mus musculus [7]): Active
OC(C#CCOCc1ccccc1)c1ccccc1 (stereo not given) | > 100 µM | – | – | – | –
COc1ccc(C(O)C#CCOCc2ccc(SC)cc2)cc1 (stereo not given) | > 100 µM | – | – | – | –
CCCC(O)C#CCOCc1ccccc1 (stereo not given) | – | – | – | – | IC50 [12]: 760 µM
COc1ccc(C(O)C#CCOCc2ccc(SC)cc2)cc1OC (stereo not given) | 80 µM | – | – | – | –
CSc1ccc(COCC#CC(O)c2ccc(F)cc2)cc1 (stereo not given) | 12 µM | 22 µM | 31 µM | 20 µM | inhibition [9]: Active; inhibition [10]: Active; fold change (FC) [11]: 1; Activity (HaCaT): Non-toxic
COc1ccc(C(O)C#CCOCc2ccc(SC)cc2)c(OC)c1OC (stereo not given) | 72 µM | – | – | – | –
COc1cccc(C(O)C#CCOCc2ccc(SC)cc2)c1OC (stereo not given) | 69 µM | – | – | – | –
